The values that follow come from article PMC7359933 (Clinical and Translational Science, 2020).

Series [1] relates to QTc interval. The conditions noted are these: cited from earlier work.
The subject of series [2] is healthy volunteers. Briefly: Thorough QT/QTc study part 2: Holter ECG, Fridericia-corrected QT interval. The series is classed as in vivo, human. To be noted: for Mean difference vs. placebo (90% CI), msec ddQTcF: MOX 400 mg (C–D); for Mean change from baseline, msec ddQTcF: MOX 400 mg single dose (C). A digest of the protocol: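 Healthy subjects, randomized four-period crossover with 10-day washouts, fed: oral fostemsavir 1,200 mg q.d. or 2,400 mg b.i.d. for 7 days, placebo b.i.d., or single moxifloxacin 400 mg on day 7. Triplicate ECGs from 24-h Holter, read centrally. Baseline is the mean of day-1 predose readings; readings 0.5–22.25 h post-dose on day 7. Linear mixed model gives 90% CI; bound 10 msec; assay sensitivity >5 msec at 2–4 h.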

For series [3] the following is noted: cited from earlier work.
For series [4] the following is noted: ritonavir 100 mg (q.d. or b.i.d.) ref 18, 21; cited from earlier work.
For series [5] the following is noted: cited from earlier work. The source holds these as a separate data set.
The conditions of series [6]: cited from earlier work. This is another data set of the same source.
The conditions of series [7]: cited from earlier work. This is another data set of the same source.
Series [8] deals with healthy volunteers. The arrangement: species or system human. The conditions noted are these: final linear concentration‐ddQTcF model.
In series [9] the test system is dog. To be noted: nonclinical assessment of fostemsavir or TMR ref unpublished data; cited from earlier work.
The conditions of series [10]: heavily treatment‐experienced HIV‐1 infected patients, fostemsavir 600 mg b.i.d., BRIGHTE (NCT02362503) ref 22; cited from earlier work.

Like-named read-outs stand apart in the source and are kept apart here. Marks after values point to notes of the source that are not given here.

For the compound `Cc1cc(/C=C/C#N)cc(C)c1Nc1ccnc(Nc2ccc(C#N)cc2)n1` [rilpivirine], the “QTc prolongation, one‐sided 95% CI upper bound” value was 15.3 ms in series [1] (supratherapeutic dose 75 mg ref 11) and 8.2 ms in [1] (therapeutic dose 25 mg ref 11).
As for `COc1c(N2C[C@@H]3CCCN[C@@H]3C2)c(F)cc2c(=O)c(C(=O)O)cn(C3CC3)c12` [MOX, moxifloxacin, reference compound], the “Mean difference vs. placebo (90% CI), msec ddQTcF” value is reported as 0.42 (–1.73, 2.58) msec in series [2] (day 7, 0.5 hour); 2.95 (0.80, 5.10) msec in series [2] (day 7, 1 hour); 8.69 (6.57, 10.82)^a msec in series [2] (day 7, 2 hour); 10.43 (8.32, 12.54)^b msec in series [2] (day 7, 3 hour); 10.33 (8.22, 12.44)^c msec in series [2] (day 7, 4 hour); 8.83 (6.72, 10.94) msec in [2] (day 7, 5 hour). The “Mean difference vs. placebo (90% CI), msec ddQTcF” value in series [2] (day 7, 6 hour) is on record as 7.98 (5.87, 10.09) msec; in [2] (day 7, 8 hour) it was 8.05 (5.94, 10.17) msec; in series [2] (day 7, 10 hour), 8.96 (6.85, 11.07) msec; in series [2] (day 7, 11.5 hour) it was 8.75 (6.64, 10.86) msec; in series [2] (day 7, 14 hour), 7.55 (5.44, 9.66) msec; in [2] (day 7, 15 hour) it was 5.64 (3.52, 7.75) msec. In addition, the “Mean difference vs. placebo (90% CI), msec ddQTcF” value in series [2] (day 7, 16 hour) is given as 6.92 (4.81, 9.03) msec; in [2] (day 7, 22.25 hour) it was 6.19 (4.08, 8.30) msec. Further, the “Mean change from baseline, msec ddQTcF” value is “–7.12 msec” in series [2] (day 7, 0.5 hour); “–4.82 msec” in series [2] (day 7, 1 hour); “–1.93 msec” in series [2] (day 7, 2 hour); 0.40 ms in series [2] (day 7, 3 hour); 3.30 ms in [2] (day 7, 4 hour); 4.16 ms in [2] (day 7, 5 hour). Besides, the “Mean change from baseline, msec ddQTcF” value in series [2] (day 7, 6 hour) was “–0.81 msec”; in series [2] (day 7, 8 hour), “–0.74 msec”; in series [2] (day 7, 10 hour), 5.78 ms; in series [2] (day 7, 11.5 hour), 1.83 ms; in series [2] (day 7, 14 hour) it was 0.60 ms; in series [2] (day 7, 15 hour) it was 1.49 ms. In addition, the “Mean change from baseline, msec ddQTcF” value in series [2] (day 7, 16 hour) was 5.41 ms; in [2] (day 7, 22.25 hour), 2.73 ms. Besides, the “lower bound of multiplicity‐adjusted 90% CI of ddQTcF (assay sensitivity)” value in series [2] (moxifloxacin 400 mg, at 2, 3, and 4 hours) is reported as “above 5 msec”.
`CC(C)c1nc(CN(C)C(=O)N[C@@H](CCN2CCOCC2)C(=O)N[C@H](CC[C@H](Cc2ccccc2)NC(=O)OCc2cncs2)Cc2ccccc2)cs1` [cobicistat]: the “increase in Cmax compared to without concomitant cobicistat” value in series [3] (coadministration with cobicistat ref 21, 22) is 1.71 fold. Besides, the “increase in TMR plasma Cmax” value in [3] (cobicistat 150 mg q.d. ref 18, 21) is 71%.
For the compound `CC(C)c1nc(CN(C)C(=O)N[C@H](C(=O)N[C@@H](Cc2ccccc2)C[C@H](O)[C@H](Cc2ccccc2)NC(=O)OCc2cncs2)C(C)C)cs1` [ritonavir], in series [4], the “increase in TMR plasma Cmax” value is listed as 45–53%.
On to `COc1cnc(-n2cnc(C)n2)c2[nH]cc(C(=O)C(=O)N3CCN(C(=O)c4ccccc4)CC3)c12` [TMR, temsavir], for which the “effect of renal impairment on Cmax” value in [5] is “no effect”. In [2] (graphical assessment, part 2 data), the “relationship of ddQTcF with plasma TMR concentration” value is on record as “positive linear relationship”. In addition, in series [6], the membrane permeability result was “good”. Also, in series [7], the “influence of hepatic impairment on Cmax” value is under 1.72 fold. Moreover, in [8], the “Intercept θ1, bootstrap parameter estimate for n = 1,000 (90% CI)” value is reported as “–0.727 (–2.500, 1.072) msec”; the “Intercept θ1, population mean estimate (% RSE)” value is recorded as “–0.783 (139) msec”; the “Slope θ2, bootstrap parameter estimate for n = 1,000 (90% CI)” value is 0.00126 (0.0011, 0.00142) msec per ng/mL TMR; the “Slope θ2, population mean estimate (% RSE)” value was 0.00126 (7.9) msec per ng/mL TMR. Also, the “maximum observed TMR concentrations indicating cardiovascular liability” value in series [9] was ≥ 3,600 ng/mL. The “geometric mean TMR peak plasma concentration (Cmax)” value in [10] is recorded as 1,770 ng/mL.
